From ChEMBL document CHEMBL4732167, “Structure based design, synthesis, and biological evaluation of imidazole derivatives targeting dihydropteroate synthase enzyme” (Bioorg Med Chem Lett, 2021)
In brackets after ≈: the same amount, converted by molar mass.

Legend:
[1] = tested on: Plasmodium falciparum; test: Antimalarial activity against Plasmodium falciparum assessed as parasite growth inhibition; format: functional, organism-based
[2] = tested on: Aspergillus niger; test: Antifungal activity against Aspergillus niger MTCC 282 assessed as fungal growth inhibition; format: functional
[3] = tested on: Candida albicans; test: Antifungal activity against Candida albicans MTCC 227 assessed as fungal growth inhibition; format: functional
[4] = tested on: Aspergillus clavatus; test: Antifungal activity against Aspergillus clavatus MTCC 1323 assessed as fungal growth inhibition; format: functional
[5] = tested on: Escherichia coli; test: Antibacterial activity against Escherichia coli MTCC 443 assessed as bacterial growth inhibition; format: functional
[6] = tested on: Staphylococcus aureus; test: Antibacterial activity against methicillin-resistant Staphylococcus aureus assessed as inhibition of bacterial growth; format: functional
Summary of the method: (§1)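 Growth inhibition of the drug-resistant strain was read out as the minimum inhibitory concentration (MIC), reported in µg/mL. The same protocol was also run on an ESBL strain.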

[7] = tested on: Pseudomonas aeruginosa; test: Antibacterial activity against Pseudomonas aeruginosa MTCC 1688 assessed as bacterial growth inhibition; format: functional
[8] = tested on: Mycobacterium tuberculosis; test: Antibacterial activity against Mycobacterium tuberculosis H37Rv assessed as bacterial growth inhibition; format: functional
[9] = Antioxidant activity assessed as nitric oxide radical scavenging activity at 100 ug/ml (reference value: 25.8 to 41.6 %); format: functional; settings: dose 100.0 µg/ml
Summary of the method: (§2)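 Nitric oxide radical scavenging was tested at 0, 25, 50, 75 and 100 µg/ml of compound.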

[10] = Antioxidant activity assessed as DPPH radical scavenging activity at 50 ug/ml (reference value: 22 to 40.2 %); format: functional; settings: dose 50.0 µg/ml
Summary of the method: (§3)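 DPPH radical scavenging was measured at 0, 25, 50, 75 and 100 µg/ml of each compound. Ascorbic acid was the reference.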

[11] = tested on: Bacteria; test: Antibacterial activity against ESBL-producing bacteria assessed as bacterial growth inhibition; format: functional
Summary of the method: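 Values are minimum inhibitory concentrations (MIC) in µg/mL, determined at an outside microbiology laboratory.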

[12] = tested on: Staphylococcus aureus; test: Antibacterial activity against Staphylococcus aureus MTCC 96 assessed as bacterial growth inhibition; format: functional
[13] = Antioxidant activity assessed as nitric oxide radical scavenging activity at 25 ug/ml (reference value: 25.8 to 41.6 %); format: functional; settings: dose 25.0 µg/ml; summary of the method: as §2
[14] = Antioxidant activity assessed as DPPH radical scavenging activity at 100 ug/ml (reference value: 22 to 40.2 %); format: functional; settings: dose 100.0 µg/ml; summary of the method: as §3
[15] = Antioxidant activity assessed as DPPH radical scavenging activity at 25 ug/ml (reference value: 22 to 40.2 %); format: functional; settings: dose 25.0 µg/ml; summary of the method: as §3
[16] = tested on: Enterococcus; test: Antibacterial activity against vancomycin-resistant Enterococcus assessed as inhibition of bacterial growth; format: functional; summary of the method: as §1
[17] = Antioxidant activity assessed as nitric oxide radical scavenging activity at 50 ug/ml (reference value: 25.8 to 41.6 %); format: functional; settings: dose 50.0 µg/ml; summary of the method: as §2
[18] = Antioxidant activity assessed as DPPH radical scavenging activity at 75 ug/ml (reference value: 22 to 40.2 %); format: functional; settings: dose 75.0 µg/ml; summary of the method: as §3
[19] = Antioxidant activity assessed as nitric oxide radical scavenging activity at 75 ug/ml (reference value: 25.8 to 41.6 %); format: functional; settings: dose 75.0 µg/ml; summary of the method: as §2
[20] = Antioxidant activity assessed as hydrogen peroxide radical scavenging activity at 100 ug/ml (reference value: 23.6 to 43.1 %); format: functional; settings: dose 100.0 µg/ml
Summary of the method: (§4)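 Hydrogen peroxide scavenging was measured across a compound series of 0, 25, 50, 75 and 100 µg/ml.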

[21] = Antioxidant activity assessed as hydrogen peroxide radical scavenging activity at 25 ug/ml (reference value: 23.6 to 43.1 %); format: functional; settings: dose 25.0 µg/ml; summary of the method: as §4
[22] = Antioxidant activity assessed as hydrogen peroxide radical scavenging activity at 75 ug/ml (reference value: 23.6 to 43.1 %); format: functional; settings: dose 75.0 µg/ml; summary of the method: as §4
[23] = Antioxidant activity assessed as hydrogen peroxide radical scavenging activity at 50 ug/ml (reference value: 23.6 to 43.1 %); format: functional; settings: dose 50.0 µg/ml; summary of the method: as §4
[24] = tested on: Streptococcus pyogenes; test: Antibacterial activity against Streptococcus pyogenes MTCC 442 assessed as bacterial growth inhibition; format: functional

Compound | IC50 [1] | MFC [2] | MFC [3] | MFC [4] | MIC [5] | MIC [6] | MIC [7] | MIC [8] | Activity [9] | Activity [10] | MIC [11] | MIC [12] | Activity [13] | Activity [14] | Activity [15] | MIC [16] | Activity [17] | Activity [18] | Activity [19] | MIC [24] | other results
C=C[C@H]1CN2CC[C@H]1C[C@H]2[C@H](O)c1ccnc2ccc(OC)cc12 [QUININE] | 0.268 µg/mL (≈ 0.826 µM) |  |  |  |  |  |  |  |  |  |  |  |  |  |  |  |  |  |  |  | 
COC1=CC(=O)C[C@@H](C)[C@]12Oc1c(Cl)c(OC)cc(OC)c1C2=O [GRISEOFULVIN] |  | 100 µg/mL (≈ 283 µM) | 500 µg/mL (≈ 1420 µM) | 100 µg/mL (≈ 283 µM) |  |  |  |  |  |  |  |  |  |  |  |  |  |  |  |  | 
NYSTATIN |  | 100 µg/mL | 100 µg/mL | 100 µg/mL |  |  |  |  |  |  |  |  |  |  |  |  |  |  |  |  | 
COc1ccc(COc2ccc(NC(=O)CSc3nc(C)c(C(C)=O)n3-c3ccc(Br)cc3)cc2)cc1 | 1.25 µg/mL (≈ 2.15 µM) | > 1000 µg/mL | 500 µg/mL (≈ 861 µM) | 1000 µg/mL (≈ 1720 µM) | 125 µg/mL (≈ 215 µM) | 500 µg/mL (≈ 861 µM) | 50 µg/mL (≈ 86.1 µM) | 250 µg/mL (≈ 431 µM) | 84.3% | 41.3% | 250 µg/mL (≈ 431 µM) | 250 µg/mL (≈ 431 µM) | 51.7% | 73.2% | 34.8% | 250 µg/mL (≈ 431 µM) | 65.4% | 59.7% | 75.3% | 125 µg/mL (≈ 215 µM) | Activity [20]: 84.3%; Activity [21]: 47%; Activity [22]: 71%; Activity [23]: 60.7%
GENTAMICIN |  |  |  |  | 0.05 µg/mL |  | 1 µg/mL |  |  |  |  | 0.25 µg/mL |  |  |  |  |  |  |  | 0.5 µg/mL | 
O=C(O)c1cn(C2CC2)c2cc(N3CCNCC3)c(F)cc2c1=O [CIPROFLOXACIN] |  |  |  |  | 25 µg/mL (≈ 75.4 µM) |  |  |  |  |  |  | 50 µg/mL (≈ 151 µM) |  |  |  |  |  |  |  | 50 µg/mL (≈ 151 µM) | 
CC(=O)c1c(C)nc(SCC(=O)Nc2ccc(OCc3ccc(Cl)cc3)cc2)n1-c1ccc(Cl)cc1 | 0.56 µg/mL (≈ 1.04 µM) | > 1000 µg/mL | 1000 µg/mL (≈ 1850 µM) | > 1000 µg/mL | 250 µg/mL (≈ 463 µM) | 125 µg/mL (≈ 231 µM) | 125 µg/mL (≈ 231 µM) | 25 µg/mL (≈ 46.3 µM) | 88.8% | 51.7% | 500 µg/mL (≈ 925 µM) | 100 µg/mL (≈ 185 µM) | 47.3% | 85.7% | 41.2% | 500 µg/mL (≈ 925 µM) | 64.3% | 58.6% | 80.6% | 100 µg/mL (≈ 185 µM) | Activity [20]: 89.7%; Activity [21]: 47.8%; Activity [22]: 75.2%; Activity [23]: 59.4%
CC(=O)c1c(C)nc(SCC(=O)Nc2ccc(OC(=O)c3ccco3)cc2)n1-c1ccc(F)cc1 | 0.36 µg/mL (≈ 0.729 µM) | 500 µg/mL (≈ 1010 µM) | 500 µg/mL (≈ 1010 µM) | 500 µg/mL (≈ 1010 µM) | 100 µg/mL (≈ 203 µM) | 1000 µg/mL (≈ 2030 µM) | 250 µg/mL (≈ 507 µM) | 250 µg/mL (≈ 507 µM) | 81.7% | 48.2% | 125 µg/mL (≈ 253 µM) | 500 µg/mL (≈ 1010 µM) | 45.2% | 82.1% | 34.6% | 500 µg/mL (≈ 1010 µM) | 67.4% | 66.7% | 79.6% | 250 µg/mL (≈ 507 µM) | Activity [20]: 85.1%; Activity [21]: 55.9%; Activity [22]: 76.5%; Activity [23]: 64.8%
CC(=O)c1c(C)nc(SCC(=O)Nc2ccc(OC(=O)c3ccc(Cl)cc3)cc2)n1-c1ccc(Br)cc1 | 1.04 µg/mL (≈ 1.74 µM) | 500 µg/mL (≈ 835 µM) | 1000 µg/mL (≈ 1670 µM) | 500 µg/mL (≈ 835 µM) | 125 µg/mL (≈ 209 µM) | 500 µg/mL (≈ 835 µM) | 100 µg/mL (≈ 167 µM) | 12.5 µg/mL (≈ 20.9 µM) | 90.8% | 52.1% | 250 µg/mL (≈ 417 µM) | 250 µg/mL (≈ 417 µM) | 38% | 83.1% | 45.2% | 500 µg/mL (≈ 835 µM) | 62.4% | 65.2% | 82.3% | 100 µg/mL (≈ 167 µM) | Activity [20]: 86.1%; Activity [21]: 38.7%; Activity [22]: 68.9%; Activity [23]: 54.2%
